Test [1] is filed under the species Mus musculus. Nature of the test: Agonistic activity by mouse acetic acid writhing test. Type of test: functional.
Test [2] is filed under the species Rattus norvegicus. Nature of the test: Antagonistic activity was measured by Rat tail-flick morphine antagonist procedure. The format is functional. Summed up:
(§1)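 Rat tail-flick test: the compound's ability to block analgesia from a fixed challenge dose of morphine was scored across a dose-response.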

The test system of test [3] is Mus musculus. Put plainly: Agonistic activity was measured by Mouse acetic acid writhing test; IA is Inactive at highest dose tested (10 mg/Kg). The format is functional, organism-based. (In general: An intraperitoneal irritant provokes the stretching counted in writhing tests.)
Test [4] has as its system Rattus norvegicus. Nature of the test: Antagonistic activity was measured by Rat tail-flick morphine antagonist procedure; IA is Inactive at highest dose tested (10 mg/Kg). The format is functional, organism-based. Summed up: as §1
The species entered for test [5] is Rattus norvegicus. Nature of the test: Antagonistic activity was measured by Rat tail-flick morphine antagonist procedure; unable to achieve satisfactory dose response. Type of test: functional, organism-based. Summed up:
as §1

Activity calls are given as the source filed them. The rule behind the calls is not given here.

The ED50 is the dose that gives a 50% effect, or the effect in half of the subjects.

Compound `CCCC(=O)C1CC2C3Cc4ccc(OC)c5c4C2(CCN3CC2CC2)C(O5)C1=O` (stereo not drawn) showed an ED50 in the test filed under Mus musculus [1] of 2.8 mg/kg. The compound also returned an AD50 in the test listed under Rattus norvegicus [2] of 8.1 mg/kg.

`CC(C)(C)CC(=O)C1CC2C3Cc4ccc(O)c5c4C2(CCN3CC2CC2)C(O5)C1=O` (stereo not drawn): the ED50 result in the test on Mus musculus [3] is “inactive”. Further, the AD50 in the test filed under Rattus norvegicus [2] was greater than 10 mg/kg.

In the case of `COc1ccc2c3c1O[C@H]1C(=O)CC[C@H]4[C@@H](C2)N(C)CC[C@]314` [HYDROCODONE], the ED50 in the test filed under Mus musculus [1] amounted to 1.06 mg/kg.

Take `COc1ccc2c3c1OC1C(=O)C(C(=O)C(C)C)CC4C(C2)N(CC2CC2)CCC314` (stereo not drawn): in the test listed under Rattus norvegicus [2], the AD50 amounted to 2.8 mg/kg.

In the test filed under Rattus norvegicus [2], `CCCCC(=O)C1CC2C3Cc4ccc(O)c5c4C2(CCN3CC2CC2)C(O5)C1=O` (stereo not drawn) had an AD50 of 3.3 mg/kg.

For the compound `CC(C)C(=O)C1CC2C3Cc4ccc(O)c5c4C2(CCN3CC2CC2)C(O5)C1=O` (stereo not drawn), the AD50 in the test filed under Rattus norvegicus [2] was 0.81 mg/kg.

`O=C(c1ccccc1)C1CC2C3Cc4ccc(O)c5c4C2(CCN3CC2CC2)C(O5)C1=O` (stereo not drawn): the AD50 in the test listed under Rattus norvegicus [2] came out at 0.24 mg/kg.

With `CCC(=O)C1CC2C3Cc4ccc(O)c5c4C2(CCN3CC2CC2)C(O5)C1=O` (stereo not drawn), the ED50 entry in the test with Mus musculus [3] is “inactive”. The AD50 in the test filed under Rattus norvegicus [2] stood at 0.52 mg/kg.

Take `CCCC(=O)C1CC2C3Cc4ccc(OC)c5c4C2(CCN3C)C(O5)C1=O` (stereo not drawn): in the test on Mus musculus [3], the ED50 entry is “inactive”.

As for `COc1ccc2c3c1OC1C(=O)C(C(=O)c4ccccc4)CC4C(C2)N(CC2CC2)CCC314` (stereo not drawn), in the test filed under Rattus norvegicus [2], the AD50 was determined as 8 mg/kg.

Take `COc1ccc2c3c1OC1C(=O)C(C(C)=O)CC4C(C2)N(C)CCC314` (stereo not drawn): the ED50 in the test listed under Mus musculus [1] was 23.5 mg/kg.

Consider `CCCCCCC(=O)C1CC2C3Cc4ccc(O)c5c4C2(CCN3CC2CC2)C(O5)C1=O` (stereo not drawn), for which, in the test filed under Mus musculus [1], the ED50 was 0.4 mg/kg. For the same compound, the AD50 entry in the test with Rattus norvegicus [4] is “inactive”.

On to `COc1ccc2c3c1OC1C(=O)C(C(=O)c4ccc(F)cc4)CC4C(C2)N(CC2CC2)CCC314` (stereo not drawn), for which the ED50 result with Mus musculus [3] is “inactive”. This compound also came in with an AD50 in the test filed under Rattus norvegicus [2] greater than 10 mg/kg.

The compound `COc1ccc2c3c1OC1C(=O)C(C(C)=O)CC4C(C2)N(CC2CC2)CCC314` (stereo not drawn) displayed an ED50 in the test filed under Mus musculus [1] greater than 10 mg/kg. Further, the AD50 in the test filed under Rattus norvegicus [2] was greater than 10 mg/kg.

`CN1CC[C@]23c4c5ccc(O)c4O[C@H]2C(=O)CC[C@H]3[C@H]1C5` [HYDROMORPHONE] displayed an ED50 in the test listed under Mus musculus [1] of 0.08 mg/kg.

Consider `CC(=O)C1CC2C3Cc4ccc(O)c5c4C2(CCN3CC2CC2)C(O5)C1=O` (stereo not drawn), for which the ED50 in the test filed under Mus musculus [1] worked out at 4 mg/kg. In the test filed under Rattus norvegicus [2], the AD50 is 1.3 mg/kg.

`CCCC(=O)C1CC2C3Cc4ccc(O)c5c4C2(CCN3CC2CC2)C(O5)C1=O` (stereo not drawn) displayed an AD50 in the test filed under Rattus norvegicus [2] of 2.6 mg/kg.

In the test filed under Mus musculus [1], `CCCCCCC(=O)C1CC2C3Cc4ccc(OC)c5c4C2(CCN3CC2CC2)C(O5)C1=O.Cl` (stereo not drawn) yielded an ED50 greater than 10 mg/kg. In the test listed under Rattus norvegicus [2], this compound showed an AD50 greater than 10 mg/kg.

For `CCCCCC(=O)C1CC2C3Cc4ccc(OC)c5c4C2(CCN3CC2CC2)C(O5)C1=O` (stereo not drawn), the AD50 result with Rattus norvegicus [4] was “inactive”.

`CCCCC(=O)C1CC2C3Cc4ccc(OC)c5c4C2(CCN3CC2CC2)C(O5)C1=O` (stereo not drawn) returned an ED50 in the test filed under Mus musculus [1] greater than 10 mg/kg. In addition, in the test on Rattus norvegicus [4], the AD50 entry was “inactive”.

In turn, `CCCCCC(=O)C1CC2C3Cc4ccc(OC)c5c4C2(CCN3C)C(O5)C1=O` (stereo not drawn) had a median effective dose (ED50) in the test listed under Mus musculus [1] of 4 mg/kg.

`O=C1CCC2C3Cc4ccc(O)c5c4C2(CCN3CC2CC2)C1O5` (stereo not drawn): the 50% effect level in the test listed under Mus musculus [1] (ED50) was put at a dose of 1.3 mg/kg. In the test filed under Rattus norvegicus [2], this compound showed an AD50 of 0.19 mg/kg.

In turn, `CO[C@@]12CC[C@@]3(C[C@@H]1[C@](C)(O)C(C)(C)C)[C@H]1Cc4ccc(O)c5c4[C@@]3(CCN1CC1CC1)[C@H]2O5` [BUPRENORPHINE] yielded an ED50 in the test filed under Mus musculus [1] of 0.13 mg/kg. The AD50 result in the test listed under Rattus norvegicus [5] is listed as “unable to achieve satisfactory dose response”.

`CCC(=O)C1CC2C3Cc4ccc(OC)c5c4C2(CCN3CC2CC2)C(O5)C1=O` (stereo not drawn): the ED50 in the test filed under Mus musculus [1] is greater than 10 mg/kg. The compound further returned an AD50 in the test listed under Rattus norvegicus [2] of 6.5 mg/kg.

Take `CN1CC[C@]23c4c5ccc(O)c4O[C@H]2[C@@H](O)C=C[C@H]3[C@H]1C5` [MORPHINE]: in the test listed under Mus musculus [1], the ED50 is 0.79 mg/kg.

Consider `CCCC(=O)C1CC2C3Cc4ccc(O)c5c4C2(CCN3C)C(O5)C1=O` (stereo not drawn), for which the ED50 in the test listed under Mus musculus [1] amounted to 5.2 mg/kg.

In turn, `CCCCCC(=O)C1CC2C3Cc4ccc(O)c5c4C2(CCN3CC2CC2)C(O5)C1=O` (stereo not drawn) displayed an AD50 in the test filed under Rattus norvegicus [2] of 22 mg/kg.

For `O=C(c1ccc(F)cc1)C1CC2C3Cc4ccc(O)c5c4C2(CCN3CC2CC2)C(O5)C1=O` (stereo not drawn), the ED50 in the test filed under Mus musculus [1] was greater than 10 mg/kg. In the test filed under Rattus norvegicus [2], this compound returned an AD50 of roughly 10 mg/kg.

In the test listed under Mus musculus [1], `COc1ccc2c3c1OC1C(=O)CCC4C(C2)N(CC2CC2)CCC314` (stereo not drawn) registered an ED50 of 17 mg/kg. The AD50 in the test filed under Rattus norvegicus [2] was determined as 3.4 mg/kg.

The record behind these values is ChEMBL document CHEMBL1122118, “Novel opiates and antagonists. 4. 7-Alkanoylhydromorphones” (1982).
